# Results pooled from the literature.
# KIT A829P: Mast/stem cell growth factor receptor Kit (KIT, Homo sapiens, UniProt P10721, A829P)
# KIT L576P: Mast/stem cell growth factor receptor Kit (KIT, Homo sapiens, UniProt P10721, L576P)
# KIT: Mast/stem cell growth factor receptor Kit (KIT, Homo sapiens, UniProt P10721)
# KIT D816V: Mast/stem cell growth factor receptor Kit (KIT, Homo sapiens, UniProt P10721, D816V)
# KIT V559D/V654A: Mast/stem cell growth factor receptor Kit (KIT, Homo sapiens, UniProt P10721, V559D/V654A)
# KIT T670I/V559D: Mast/stem cell growth factor receptor Kit (KIT, Homo sapiens, UniProt P10721, T670I/V559D)
# KIT V559D: Mast/stem cell growth factor receptor Kit (KIT, Homo sapiens, UniProt P10721, V559D)
# KIT D816H: Mast/stem cell growth factor receptor Kit (KIT, Homo sapiens, UniProt P10721, D816H)
Compound,target,assay,conditions,remaining binding
O=C(c1ccc(Nc2ncc(Cl)c(-c3cc4ccccc4s3)n2)cc1)N1CCC(N2CCCC2)CC1,KIT A829P,"binding, competition with immobilised ligand",1 µM,19%
CN(CCCC(F)(F)F)c1nccc(-c2cnn3ncccc23)n1,KIT L576P,binding,1 µM,93%
O=C(c1ccc(Nc2nccc(-c3cc4ccccc4s3)n2)cc1)N1CCC(N2CCCC2)CC1,KIT,"binding, competition with immobilised ligand",1 µM,53%
CN1CCN(c2ccc(Nc3nccc(-c4ccccc4)n3)cc2C(F)(F)F)CC1,KIT L576P,binding,10 µM,0.45%
O=C(O)[C@H]1[C@H](Cn2nnc3ccccc3c2=O)CC[C@@H]1C(=O)c1ccc(OCCC2CCOCC2)cc1,KIT A829P,"cell-free assay, competition with immobilised ligand",1 µM,84%
c1cnn2ncc(-c3ccnc(N4CCC45COC5)n3)c2c1,KIT D816V,binding,1 µM,93%
CNC(=O)[C@@H]1CC[C@@H](n2c(-c3ccc4cnccc4c3)nc3ccc(C(=O)NCc4cccc(C(N)=O)c4)cc32)C1,KIT V559D/V654A,"binding, competition with immobilised ligand",1 µM,96%
CO[C@@H](C)c1c(Nc2ccc([C@@H](N(C)C(=O)C3CCS(=O)(=O)CC3)C(F)(F)F)cc2)cnc2cc(Cl)nn12,KIT T670I/V559D,"cell-free assay, competition with immobilised ligand",1 µM,82%
COc1cnc(Nc2cccc(S(N)(=O)=O)c2)nc1N1CCN(c2ccccc2)CC1,KIT V559D,"binding, competition with immobilised ligand",1 µM,94%
C[C@H](NC(=O)c1cnc2n1[C@](C)(Cc1ccc(C#N)cc1)C(=O)N2c1cc(Cl)c(F)c(Cl)c1)C(=O)NC1(c2ccccn2)CC1,KIT D816V,"cell-free assay, competition with immobilised ligand",1 µM,100%
O=C(NCC1CCOCC1)c1n[nH]cc1NC(=O)c1c(F)cccc1F,KIT V559D/V654A,"binding, competition with immobilised ligand",1 µM,90%
O=C(NCCCN1CCOCC1)c1ccc(Nc2ncc(Cl)c(-c3ccc(Cl)s3)n2)cc1,KIT D816H,"binding, competition with immobilised ligand",1 µM,22%
Cc1c(C(=O)O)cc(-c2ccc(C3CCNCC3)cc2)c2ccc(-c3ccc(C(F)(F)F)cc3)cc12,KIT V559D,"binding, competition with immobilised ligand",1 µM,100%
Nc1ncc2c(n1)-c1c([nH]c3ccc(C#CC4CC4)cc13)CCCC2,KIT D816H,"binding, competition with immobilised ligand",1 µM,89%
F[C@@H]1CCN(c2nccc(-c3cnn4ncccc34)n2)C1,KIT D816H,binding,1 µM,85%
CCN1CCN(Cc2ccc(C(=O)Nc3ccc(C)c(Oc4ccc5c(c4)CC(=O)N5)c3)cc2C(F)(F)F)CC1,KIT,"binding, competition with immobilised ligand",1 µM,0.85%
C[C@@H]1CCN(c2nccc(-c3cnn4ncccc34)n2)C1,KIT A829P,binding,1 µM,85%
CS(=O)(=O)N1CCCC(NC(=O)[C@H](CCC2CCCCC2)NC(=O)c2ccc(CNc3ncnc4c3nnn4-c3ccccc3)cc2)C1 (stereo partly drawn),KIT T670I/V559D,"cell-free assay, competition with immobilised ligand",0.1 µM,100%
CN(c1nccc(-c2cnn3ncccc23)n1)C1CC1,"Mast/stem cell growth factor receptor Kit, autoinhibited (KIT, Homo sapiens, UniProt P10721)",binding,1 µM,100%
O=C(NS(=O)(=O)c1ccc(NCC2CCOCC2)c([N+](=O)[O-])c1)c1ccc(N2CCN(Cc3ccc(C(F)(F)F)cc3-c3ccc(Cl)cc3)CC2)cc1Oc1cnc2[nH]ccc2c1,KIT V559D,"cell-free assay, competition with immobilised ligand",1 µM,100%
N[C@H]1CCN(c2nccc(-c3cnn4ncccc34)n2)C1,KIT A829P,binding,1 µM,100%
c1cncc(-c2cccc(Nc3nccc(NC4CCCCC4)n3)c2)c1,KIT A829P,"binding, competition with immobilised ligand",10 µM,27%
Cc1cnn2ncc(-c3ccnc(N(C)C)n3)c2c1,KIT,binding,1 µM,100%
N#Cc1ccc(Nc2ccc3[nH]c(=O)[nH]c3c2)c(Cl)c1,KIT D816V,"cell-free assay, competition with immobilised ligand",1 µM,88%
